The values that follow come from ChEMBL document CHEMBL3525903 (Drug Metab Dispos, 2013).

Series [1] concerns the target ATP-binding cassette sub-family C member 2 (Homo sapiens, UniProt Q92887). The experiment in a line: Inhibition of human MRP2 expressed in MDCK2 cells assessed as reduction of [3H]E217betaG substrate transport at 25 uM by liquid scintillation counting. Format: ADME, cell-based. Particulars: mdck-ii; call rule not given here. The method, boiled down: (§1)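 Membrane vesicles made from MDCKII cells expressing BCRP or MRP2, and from parental cells (1 μg/μL protein). Run in Tris-sucrose buffer, pH 7.4, with 10 mM MgCl2, creatine phosphokinase and ATP, or AMP as control. Substrates: 0.035 μM [3H]E-sul for BCRP, 2 min; 0.033 μM [3H]E217βG for MRP2, 5 min; both at 37 °C. Stopped ice-cold, filtered, and counted by scintillation.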

In series [2] the target is T1, Broad substrate specificity ATP-binding cassette transporter ABCG2 (Homo sapiens, UniProt Q9UNQ0).
T1 sequence (Q9UNQ0 whole entry): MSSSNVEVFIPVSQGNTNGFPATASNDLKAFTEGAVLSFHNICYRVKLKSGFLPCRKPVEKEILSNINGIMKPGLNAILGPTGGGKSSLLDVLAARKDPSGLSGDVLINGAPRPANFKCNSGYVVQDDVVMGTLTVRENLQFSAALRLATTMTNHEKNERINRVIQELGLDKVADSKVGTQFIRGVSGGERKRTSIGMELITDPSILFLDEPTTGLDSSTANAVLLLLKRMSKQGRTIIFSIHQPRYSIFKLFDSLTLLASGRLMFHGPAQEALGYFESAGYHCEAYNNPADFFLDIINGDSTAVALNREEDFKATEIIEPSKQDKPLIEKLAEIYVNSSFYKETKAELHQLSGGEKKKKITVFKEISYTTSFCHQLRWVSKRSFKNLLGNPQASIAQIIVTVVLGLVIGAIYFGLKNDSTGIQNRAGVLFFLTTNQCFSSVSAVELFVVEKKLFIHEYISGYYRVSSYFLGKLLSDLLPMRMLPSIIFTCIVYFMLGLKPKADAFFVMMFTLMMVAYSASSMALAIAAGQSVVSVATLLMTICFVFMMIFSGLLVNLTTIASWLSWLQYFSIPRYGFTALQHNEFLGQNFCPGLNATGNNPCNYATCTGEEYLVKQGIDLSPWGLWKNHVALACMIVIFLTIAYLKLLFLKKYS
As to the kind of experiment: Inhibition of human BCRP expressed in MDCK2 cells assessed as reduction of [3H]E-sul substrate transport at 50 uM by liquid scintillation counting. Particulars: mdck-ii. In kind it is ADME, cell-based. Put shortly: as §1

The target in series [3] is T2, Solute carrier family 22 member 11 (Homo sapiens, UniProt Q9NSA0).
T2 sequence (Q9NSA0 whole entry): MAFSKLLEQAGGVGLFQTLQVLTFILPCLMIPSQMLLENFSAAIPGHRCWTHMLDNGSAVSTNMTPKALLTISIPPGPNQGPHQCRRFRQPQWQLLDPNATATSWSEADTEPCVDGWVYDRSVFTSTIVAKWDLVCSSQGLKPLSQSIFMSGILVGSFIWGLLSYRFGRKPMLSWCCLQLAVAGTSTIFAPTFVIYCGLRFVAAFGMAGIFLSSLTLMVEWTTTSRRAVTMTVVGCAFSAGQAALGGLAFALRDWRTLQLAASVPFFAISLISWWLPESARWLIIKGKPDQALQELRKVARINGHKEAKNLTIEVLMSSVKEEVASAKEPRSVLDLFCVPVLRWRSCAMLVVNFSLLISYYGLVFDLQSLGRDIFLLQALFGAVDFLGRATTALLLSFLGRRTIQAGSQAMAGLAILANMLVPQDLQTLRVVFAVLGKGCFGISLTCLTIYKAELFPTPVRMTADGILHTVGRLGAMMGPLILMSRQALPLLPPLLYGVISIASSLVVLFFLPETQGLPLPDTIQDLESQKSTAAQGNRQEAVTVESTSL
The experiment in a line: Inhibition of OAT4 (unknown origin) expressed in HEK293 cells assessed as reduction of [3H]E-sul substrate uptake at 500 uM by liquid scintillation counting. The note with it: hek293, 500 µM. Format: ADME, cell-based. Put shortly:
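HEK293 cells transfected with OAT4, incubated with 0.1 μM [3H]E-sul and probenecid 500 µM as the inhibitor. Uptake counted by scintillation, normalised to protein, with vector uptake subtracted.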

In series [4] the target is T3, Organic anion transporter 3 (Homo sapiens, UniProt Q8TCC7).
T3 sequence (Q8TCC7 whole entry): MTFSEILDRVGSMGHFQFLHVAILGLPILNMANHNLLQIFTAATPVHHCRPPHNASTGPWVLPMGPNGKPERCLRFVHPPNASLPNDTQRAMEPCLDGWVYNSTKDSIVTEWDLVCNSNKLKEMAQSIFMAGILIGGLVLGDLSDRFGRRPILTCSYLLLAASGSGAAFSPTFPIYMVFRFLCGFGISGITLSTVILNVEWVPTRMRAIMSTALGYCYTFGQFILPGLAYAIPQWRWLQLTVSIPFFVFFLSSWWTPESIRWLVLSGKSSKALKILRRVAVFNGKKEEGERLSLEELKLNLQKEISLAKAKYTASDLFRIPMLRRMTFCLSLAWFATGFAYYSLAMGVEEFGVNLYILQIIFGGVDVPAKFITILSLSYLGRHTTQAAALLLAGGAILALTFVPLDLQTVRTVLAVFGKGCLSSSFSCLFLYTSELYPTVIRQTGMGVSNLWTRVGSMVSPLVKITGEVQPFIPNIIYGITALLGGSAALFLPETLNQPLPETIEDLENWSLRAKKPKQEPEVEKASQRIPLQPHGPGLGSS
The experiment in a line: Inhibition of OAT3 (unknown origin) expressed in HEK293 cells assessed as reduction of [3H]E-sul substrate uptake at 100 uM by liquid scintillation counting. In kind it is ADME, cell-based. The note with it: hek293, 100 µM. The method, boiled down: (§2)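 HEK293 cells transiently transfected with OAT, OATP or OCT plasmid (FuGENE6; 24 h, then 24 h more with sodium butyrate), or stable OCTN1/OCTN2 lines; vector-transfected cells as control. Washed, preincubated 15–60 min at 37 °C in modified Krebs-Henseleit/25 mM HEPES buffer. Uptake of radiolabelled substrate, 100 µM inhibitor. Cells lysed in NaOH and counted by scintillation; counts normalised to medium radioactivity and Lowry protein; vector uptake subtracted.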

Another series has as its target T4, OCTN1 (SLC22A4) (Homo sapiens, UniProt Q9H015).
T4 sequence (Q9H015 whole entry): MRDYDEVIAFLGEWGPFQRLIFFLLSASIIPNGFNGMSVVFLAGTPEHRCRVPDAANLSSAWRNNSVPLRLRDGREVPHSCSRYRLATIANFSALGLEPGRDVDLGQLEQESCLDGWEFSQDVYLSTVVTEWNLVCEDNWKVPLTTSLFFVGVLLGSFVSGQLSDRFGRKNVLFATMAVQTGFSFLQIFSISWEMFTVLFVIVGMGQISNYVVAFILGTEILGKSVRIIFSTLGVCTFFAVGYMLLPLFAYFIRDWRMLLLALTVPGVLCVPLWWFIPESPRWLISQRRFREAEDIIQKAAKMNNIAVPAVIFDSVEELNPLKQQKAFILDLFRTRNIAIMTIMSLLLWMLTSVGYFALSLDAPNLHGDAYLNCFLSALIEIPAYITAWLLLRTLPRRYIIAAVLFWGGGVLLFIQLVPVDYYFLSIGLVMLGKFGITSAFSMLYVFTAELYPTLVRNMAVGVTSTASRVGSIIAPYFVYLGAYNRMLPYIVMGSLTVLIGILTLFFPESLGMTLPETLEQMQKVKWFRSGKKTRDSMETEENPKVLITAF
As to the kind of experiment: Inhibition of OCTN1 (unknown origin) expressed in HEK293 cells assessed as reduction of [3H]ergothioneine substrate uptake at 1500 uM by liquid scintillation counting. Format: cell-based. The note with it: HEK293 cells expressing OCTN1, probe [3H]ergothioneine. Put shortly: (§3)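 HEK293 cells stably expressing OCTN1 or OCTN2, cultured two days before the assay. Quinidine 1500 µM tested against [3H]ergothioneine (1 μM, OCTN1) or [3H]carnitine (0.1 μM, OCTN2). Vector-cell uptake subtracted.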

For another series, the target named is T5, OCTN2 (Homo sapiens, UniProt O76082).
T5 sequence (O76082 whole entry): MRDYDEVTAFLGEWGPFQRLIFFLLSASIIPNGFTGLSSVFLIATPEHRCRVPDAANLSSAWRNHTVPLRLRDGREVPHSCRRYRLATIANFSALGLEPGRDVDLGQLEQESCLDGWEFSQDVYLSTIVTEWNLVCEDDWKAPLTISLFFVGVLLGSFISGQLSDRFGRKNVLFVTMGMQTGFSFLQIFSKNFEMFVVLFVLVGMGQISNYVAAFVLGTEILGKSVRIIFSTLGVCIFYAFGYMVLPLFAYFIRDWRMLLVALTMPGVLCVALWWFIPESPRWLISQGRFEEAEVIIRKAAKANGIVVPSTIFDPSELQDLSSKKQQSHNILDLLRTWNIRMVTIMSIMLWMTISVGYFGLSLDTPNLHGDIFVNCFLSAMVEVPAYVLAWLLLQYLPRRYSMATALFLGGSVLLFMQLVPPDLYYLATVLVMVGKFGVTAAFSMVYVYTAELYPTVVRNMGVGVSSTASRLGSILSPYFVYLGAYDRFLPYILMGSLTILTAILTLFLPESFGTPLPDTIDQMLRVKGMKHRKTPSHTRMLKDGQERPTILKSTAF
The experiment in a line: Inhibition of OCTN2 (unknown origin) expressed in HEK293 cells assessed as reduction of [3H]carnitine substrate uptake at 1500 uM by liquid scintillation counting. Format: cell-based. The note with it: HEK293 cells expressing OCTN2, probe [3H]carnitine. Put shortly: as §3

Series [5] concerns the target T6, Solute carrier organic anion transporter family member 1B1 (Homo sapiens, UniProt Q9Y6L6).
T6 sequence (Q9Y6L6 whole entry): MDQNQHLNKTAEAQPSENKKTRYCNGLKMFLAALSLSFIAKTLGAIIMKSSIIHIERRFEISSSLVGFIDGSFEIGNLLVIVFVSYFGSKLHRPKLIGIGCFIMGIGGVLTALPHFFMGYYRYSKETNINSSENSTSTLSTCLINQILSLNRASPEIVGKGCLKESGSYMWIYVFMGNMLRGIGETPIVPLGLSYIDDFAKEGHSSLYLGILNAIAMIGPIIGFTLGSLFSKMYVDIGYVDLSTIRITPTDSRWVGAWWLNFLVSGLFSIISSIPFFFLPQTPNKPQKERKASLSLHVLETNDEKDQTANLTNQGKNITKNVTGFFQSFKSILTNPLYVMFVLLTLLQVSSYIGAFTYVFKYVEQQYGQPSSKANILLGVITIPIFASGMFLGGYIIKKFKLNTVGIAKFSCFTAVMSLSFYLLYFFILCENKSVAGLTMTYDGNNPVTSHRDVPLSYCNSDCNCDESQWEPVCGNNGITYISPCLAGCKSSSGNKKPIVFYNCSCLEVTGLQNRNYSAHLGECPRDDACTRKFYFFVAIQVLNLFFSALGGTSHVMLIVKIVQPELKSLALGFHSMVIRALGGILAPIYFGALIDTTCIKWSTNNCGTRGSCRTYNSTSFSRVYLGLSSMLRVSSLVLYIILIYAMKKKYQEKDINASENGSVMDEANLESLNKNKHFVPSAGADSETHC
As to the kind of experiment: Inhibition of OATP1B1 (unknown origin) expressed in HEK293 cells assessed as reduction of [3H]E217betaG substrate uptake at 100 uM by liquid scintillation counting. Format: ADME, cell-based. The note with it: hek293, 100 µM. Put shortly: as §2

Series [6] addresses T7, Solute carrier organic anion transporter family member 1B3 (Homo sapiens, UniProt Q9NPD5).
T7 sequence (Q9NPD5 whole entry): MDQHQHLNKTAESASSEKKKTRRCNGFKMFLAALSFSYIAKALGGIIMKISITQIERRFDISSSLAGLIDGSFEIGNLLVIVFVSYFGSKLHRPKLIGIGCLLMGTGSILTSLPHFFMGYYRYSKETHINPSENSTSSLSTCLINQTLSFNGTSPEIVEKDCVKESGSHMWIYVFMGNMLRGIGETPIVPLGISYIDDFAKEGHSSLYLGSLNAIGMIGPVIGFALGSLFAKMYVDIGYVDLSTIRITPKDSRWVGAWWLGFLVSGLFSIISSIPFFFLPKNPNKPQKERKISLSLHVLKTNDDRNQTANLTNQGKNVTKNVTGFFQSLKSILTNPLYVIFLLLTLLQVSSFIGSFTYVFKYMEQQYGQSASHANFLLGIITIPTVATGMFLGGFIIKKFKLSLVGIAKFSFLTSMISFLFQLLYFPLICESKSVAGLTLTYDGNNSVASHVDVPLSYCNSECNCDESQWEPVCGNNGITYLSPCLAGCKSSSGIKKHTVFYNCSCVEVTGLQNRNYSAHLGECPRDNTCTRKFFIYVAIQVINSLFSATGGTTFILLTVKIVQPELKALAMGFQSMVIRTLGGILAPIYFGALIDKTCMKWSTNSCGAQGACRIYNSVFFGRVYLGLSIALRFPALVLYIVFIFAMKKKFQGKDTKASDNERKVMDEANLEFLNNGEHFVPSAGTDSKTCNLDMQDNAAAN
The experiment in a line: Inhibition of OATP1B3 (unknown origin) expressed in HEK293 cells assessed as reduction of [3H]CCK8 substrate uptake at 100 uM by liquid scintillation counting. The note with it: hek293, 100 µM. Format: ADME, cell-based. Put shortly: as §2

Chain of ATP-binding cassette sub-family C member 2 (Q92887 whole entry): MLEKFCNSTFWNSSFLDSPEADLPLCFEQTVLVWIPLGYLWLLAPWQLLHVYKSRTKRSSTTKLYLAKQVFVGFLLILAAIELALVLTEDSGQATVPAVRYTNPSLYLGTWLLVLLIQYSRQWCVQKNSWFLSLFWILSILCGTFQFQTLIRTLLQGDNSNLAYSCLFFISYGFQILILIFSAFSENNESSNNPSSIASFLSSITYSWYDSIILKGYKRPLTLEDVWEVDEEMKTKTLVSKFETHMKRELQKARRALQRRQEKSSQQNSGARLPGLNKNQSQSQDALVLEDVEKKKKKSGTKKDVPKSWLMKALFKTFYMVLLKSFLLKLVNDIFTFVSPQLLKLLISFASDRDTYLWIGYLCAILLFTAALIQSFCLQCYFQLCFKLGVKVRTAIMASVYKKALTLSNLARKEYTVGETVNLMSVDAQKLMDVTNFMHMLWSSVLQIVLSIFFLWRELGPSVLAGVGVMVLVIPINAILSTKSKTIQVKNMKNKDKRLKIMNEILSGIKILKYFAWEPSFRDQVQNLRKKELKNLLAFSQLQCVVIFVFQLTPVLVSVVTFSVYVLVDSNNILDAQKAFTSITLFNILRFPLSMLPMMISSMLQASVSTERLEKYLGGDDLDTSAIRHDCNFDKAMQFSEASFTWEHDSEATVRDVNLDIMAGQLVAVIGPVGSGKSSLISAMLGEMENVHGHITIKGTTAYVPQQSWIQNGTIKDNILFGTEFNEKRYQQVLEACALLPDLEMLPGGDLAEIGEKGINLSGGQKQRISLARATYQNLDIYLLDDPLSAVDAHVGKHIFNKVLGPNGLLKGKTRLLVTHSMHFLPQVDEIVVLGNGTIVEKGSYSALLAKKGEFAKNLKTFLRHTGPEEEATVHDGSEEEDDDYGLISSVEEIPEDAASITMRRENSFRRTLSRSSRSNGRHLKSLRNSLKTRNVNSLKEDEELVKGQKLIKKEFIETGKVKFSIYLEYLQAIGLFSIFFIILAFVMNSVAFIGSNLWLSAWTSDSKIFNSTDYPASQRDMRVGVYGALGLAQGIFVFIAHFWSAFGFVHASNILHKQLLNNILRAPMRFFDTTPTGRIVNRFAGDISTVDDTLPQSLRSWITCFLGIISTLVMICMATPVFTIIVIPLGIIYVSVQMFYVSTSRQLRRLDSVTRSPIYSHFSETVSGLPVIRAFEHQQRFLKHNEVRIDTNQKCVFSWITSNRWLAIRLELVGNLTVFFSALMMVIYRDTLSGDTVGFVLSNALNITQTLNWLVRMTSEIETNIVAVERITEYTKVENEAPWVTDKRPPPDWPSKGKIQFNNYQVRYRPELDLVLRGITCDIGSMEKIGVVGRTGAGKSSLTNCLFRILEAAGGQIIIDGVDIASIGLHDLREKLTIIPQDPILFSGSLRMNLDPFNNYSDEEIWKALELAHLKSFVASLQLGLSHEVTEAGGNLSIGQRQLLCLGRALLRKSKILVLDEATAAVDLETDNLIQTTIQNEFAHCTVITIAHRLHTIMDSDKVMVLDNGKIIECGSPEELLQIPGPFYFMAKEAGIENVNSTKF

Turning to `CN(C)C(=O)CCSC(SCCC(=O)O)c1cccc(/C=C/c2ccc3ccc(Cl)cc3n2)c1` (stereo not drawn) [MK-571], in series [1], the “inhibition (INH)” value is listed as “Active”.
For the compound `COc1cc2nc(N3CCN(C(=O)c4ccco4)CC3)nc(N)c2cc1OC` [PRAZOSIN], the “inhibition (INH)” value in series [2] is “Active”.
With `CCCN(CCC)S(=O)(=O)c1ccc(C(=O)O)cc1` [PROBENECID], the “inhibition (INH)” value is listed as 81.4% in series [3] and 88.5% in series [4].
Turning to `C=C[C@H]1C[N@@]2CC[C@H]1C[C@@H]2[C@@H](O)c1ccnc2ccc(OC)cc12` [QUINIDINE], the inhibition at 1500 µM was determined as 83.9% on OCTN1 (SLC22A4) and 89.9% at OCTN2.
`CO[C@H]1/C=C/O[C@@]2(C)Oc3c(C)c(O)c4c(O)c(c(/C=N/N5CCN(C)CC5)c(O)c4c3C2=O)NC(=O)/C(C)=C\C=C\[C@H](C)[C@H](O)[C@@H](C)[C@@H](O)[C@@H](C)[C@H](OC(C)=O)[C@@H]1C` [RIFAMPIN]: the “inhibition (INH)” value is reported as 98.4% in series [5] and 97.4% in series [6].
